Values belong to the compound of their own block, whether it stands above or below them. Calls of active or inactive are those of the source. The calls are words filed in the database; no cut-off is given here.
Key:
A549 [1] = assay: Selectivity ratio of IC50 for human A549 cells to IC50 for human MIAPaCa2 cells; type: functional
A549 [2] = assay: Cytotoxicity against human A549 cells after 48 hrs by MTT assay; type: functional, cell-based; settings: for IC50: A549, 48 h
In short: (§1)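 Cells seeded and grown 24 h, then exposed 48 h to a range of concentrations in DMSO (final 0.1%), with vehicle controls at equal DMSO. Medium replaced with 0.5 mg/mL MTT in RPMI with 10% FBS for 2 h at 37 °C, reduced dye dissolved in DMSO, absorbance read at 540 nm. Triplicates; IC50 from dose–response.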

[3] = (§2) Cytotoxicity against human MIAPaCa2 cells after 48 hrs by MTT assay; type: functional, cell-based; settings: MIA PaCa-2, 48 h; in short: as §1
[4] = target: T1, Voltage-dependent T-type calcium channel subunit alpha-1G (Homo sapiens, UniProt O43497); assay: Inhibition of T-type CaV3.1 channel (unknown origin) expressed in HEK293 cells assessed as inhibition of calcium current at 1 uM by whole cell patch-clamp method; type: cell-based
[5] = target: T1, Voltage-dependent T-type calcium channel subunit alpha-1G; assay: Inhibition of T-type CaV3.1 channel (unknown origin) expressed in HEK293 cells assessed as inhibition of calcium current by whole cell patch-clamp method; type: cell-based
A549 [6] = assay: Induction of apoptosis in human A549 cells assessed as reduction in pro-caspase-3 expression at 5 uM after 24 hrs by Western blot analysis; type: functional, cell-based
In short: (§3)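 Cells treated 24 h without compound or at 1, 3 or 5 µM. Pro-caspase-3, pro-caspase-9 and PARP cleavage assessed by Western blot.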

A549 [7] = assay: Induction of apoptosis in human A549 cells assessed as reduction in pro-caspase-9 expression at 5 uM after 24 hrs by Western blot analysis; type: functional, cell-based; in short: as §3
A549 [8] = assay: Induction of apoptosis in human A549 cells assessed as increase in PARP protein cleavage at 5 uM after 24 hrs by Western blot analysis; type: functional, cell-based; in short: as §3
A549 [9] = assay: Ratio of KYS05090 IC50 to compound IC50 for human A549 cells after 48 hrs by MTT assay; type: functional
MIA PaCa-2 [10] = assay: Ratio of KYS05090 IC50 to compound IC50 for human MIAPaCa2 cells after 48 hrs by MTT assay; type: functional
MIA PaCa-2 [11] = assay: as §2; type: functional, cell-based; in short: as §1
A549 [12] = assay: Cell cycle arrest in human A549 cells assessed as accumulation at sub-G1 phase at 5 uM after 24 hrs by flow cytometry (reference value: 7.8 %); type: functional
A549 [13] = assay: Cell cycle arrest in human A549 cells assessed as accumulation at G0/G1 phase at 5 uM after 24 hrs by flow cytometry (reference value: 53.1 %); type: functional
A549 [14] = assay: Cell cycle arrest in human A549 cells assessed as accumulation at S phase at 5 uM after 24 hrs by flow cytometry (reference value: 17.6 %); type: functional
A549 [15] = assay: Cell cycle arrest in human A549 cells assessed as accumulation at G2/M phase at 5 uM after 24 hrs by flow cytometry (reference value: 21.6 %); type: functional
A549 [16] = assay: Cell cycle arrest in human A549 cells assessed as accumulation at sub-G1 phase at 5 uM after 48 hrs by flow cytometry (reference value: 4.9 %); type: functional
A549 [17] = assay: Cell cycle arrest in human A549 cells assessed as accumulation at G0/G1 phase at 5 uM after 48 hrs by flow cytometry (reference value: 57.8 %); type: functional
A549 [18] = assay: Cell cycle arrest in human A549 cells assessed as accumulation at S phase at 5 uM after 48 hrs by flow cytometry (reference value: 12.0 %); type: functional
A549 [19] = assay: Cell cycle arrest in human A549 cells assessed as accumulation at G2/M phase at 5 uM after 48 hrs by flow cytometry (reference value: 25.4 %); type: functional
A549 [20] = assay: Induction of apoptosis in human A549 cells assessed as viable cells at 3 uM after 24 hrs by annexin V/PI staining-based FACS analysis (reference value: 91.1 %); settings: A549, 24 h
A549 [21] = assay: Induction of apoptosis in human A549 cells assessed as viable cells at 5 uM after 24 hrs by annexin V/PI staining-based FACS analysis (reference value: 91.1 %); settings: A549, 24 h
A549 [22] = assay: Induction of apoptosis in human A549 cells assessed as viable cells at 1 uM after 24 hrs by annexin V/PI staining-based FACS analysis (reference value: 91.1 %); settings: A549, 24 h
A549 [23] = assay: Induction of apoptosis in human A549 cells assessed as necrotic cells at 3 uM after 24 hrs by annexin V/PI staining-based FACS analysis (reference value: 2.8 %)
A549 [24] = assay: Induction of apoptosis in human A549 cells assessed as necrotic cells at 5 uM after 24 hrs by annexin V/PI staining-based FACS analysis (reference value: 2.8 %)
A549 [25] = assay: Induction of apoptosis in human A549 cells assessed as necrotic cells at 1 uM after 24 hrs by annexin V/PI staining-based FACS analysis (reference value: 2.8 %)
A549 [26] = assay: Induction of apoptosis in human A549 cells assessed as late apoptotic cells at 3 uM after 24 hrs by annexin V/PI staining-based FACS analysis (reference value: 3.5 %)
A549 [27] = assay: Induction of apoptosis in human A549 cells assessed as late apoptotic cells at 5 uM after 24 hrs by annexin V/PI staining-based FACS analysis (reference value: 3.5 %)
A549 [28] = assay: Induction of apoptosis in human A549 cells assessed as late apoptotic cells at 1 uM after 24 hrs by annexin V/PI staining-based FACS analysis (reference value: 3.5 %)
A549 [29] = assay: Induction of apoptosis in human A549 cells assessed as early apoptotic cells at 3 uM after 24 hrs by annexin V/PI staining-based FACS analysis (reference value: 2.6 %)
A549 [30] = assay: Induction of apoptosis in human A549 cells assessed as early apoptotic cells at 5 uM after 24 hrs by annexin V/PI staining-based FACS analysis (reference value: 2.6 %)
A549 [31] = assay: Induction of apoptosis in human A549 cells assessed as early apoptotic cells at 1 uM after 24 hrs by annexin V/PI staining-based FACS analysis (reference value: 2.6 %)
A549 [32] = assay: Cell cycle arrest in human A549 cells assessed as accumulation at sub-G1 phase at 10 uM after 24 hrs by flow cytometry (reference value: 7.8 %); type: functional
A549 [33] = assay: Cell cycle arrest in human A549 cells assessed as accumulation at G0/G1 phase at 10 uM after 24 hrs by flow cytometry (reference value: 53.1 %); type: functional
A549 [34] = assay: Cell cycle arrest in human A549 cells assessed as accumulation at S phase at 10 uM after 24 hrs by flow cytometry (reference value: 17.6 %); type: functional
A549 [35] = assay: Cell cycle arrest in human A549 cells assessed as accumulation at G2/M phase at 10 uM after 24 hrs by flow cytometry (reference value: 21.6 %); type: functional
A549 [36] = assay: Cell cycle arrest in human A549 cells assessed as accumulation at sub-G1 phase at 10 uM after 48 hrs by flow cytometry (reference value: 4.9 %); type: functional
A549 [37] = assay: Cell cycle arrest in human A549 cells assessed as accumulation at G0/G1 phase at 10 uM after 48 hrs by flow cytometry (reference value: 57.8 %); type: functional
A549 [38] = assay: Cell cycle arrest in human A549 cells assessed as accumulation at S phase at 10 uM after 48 hrs by flow cytometry (reference value: 12.0 %); type: functional
A549 [39] = assay: Cell cycle arrest in human A549 cells assessed as accumulation at G2/M phase at 10 uM after 48 hrs by flow cytometry (reference value: 25.4 %); type: functional

T1 sequence (O43497 whole entry): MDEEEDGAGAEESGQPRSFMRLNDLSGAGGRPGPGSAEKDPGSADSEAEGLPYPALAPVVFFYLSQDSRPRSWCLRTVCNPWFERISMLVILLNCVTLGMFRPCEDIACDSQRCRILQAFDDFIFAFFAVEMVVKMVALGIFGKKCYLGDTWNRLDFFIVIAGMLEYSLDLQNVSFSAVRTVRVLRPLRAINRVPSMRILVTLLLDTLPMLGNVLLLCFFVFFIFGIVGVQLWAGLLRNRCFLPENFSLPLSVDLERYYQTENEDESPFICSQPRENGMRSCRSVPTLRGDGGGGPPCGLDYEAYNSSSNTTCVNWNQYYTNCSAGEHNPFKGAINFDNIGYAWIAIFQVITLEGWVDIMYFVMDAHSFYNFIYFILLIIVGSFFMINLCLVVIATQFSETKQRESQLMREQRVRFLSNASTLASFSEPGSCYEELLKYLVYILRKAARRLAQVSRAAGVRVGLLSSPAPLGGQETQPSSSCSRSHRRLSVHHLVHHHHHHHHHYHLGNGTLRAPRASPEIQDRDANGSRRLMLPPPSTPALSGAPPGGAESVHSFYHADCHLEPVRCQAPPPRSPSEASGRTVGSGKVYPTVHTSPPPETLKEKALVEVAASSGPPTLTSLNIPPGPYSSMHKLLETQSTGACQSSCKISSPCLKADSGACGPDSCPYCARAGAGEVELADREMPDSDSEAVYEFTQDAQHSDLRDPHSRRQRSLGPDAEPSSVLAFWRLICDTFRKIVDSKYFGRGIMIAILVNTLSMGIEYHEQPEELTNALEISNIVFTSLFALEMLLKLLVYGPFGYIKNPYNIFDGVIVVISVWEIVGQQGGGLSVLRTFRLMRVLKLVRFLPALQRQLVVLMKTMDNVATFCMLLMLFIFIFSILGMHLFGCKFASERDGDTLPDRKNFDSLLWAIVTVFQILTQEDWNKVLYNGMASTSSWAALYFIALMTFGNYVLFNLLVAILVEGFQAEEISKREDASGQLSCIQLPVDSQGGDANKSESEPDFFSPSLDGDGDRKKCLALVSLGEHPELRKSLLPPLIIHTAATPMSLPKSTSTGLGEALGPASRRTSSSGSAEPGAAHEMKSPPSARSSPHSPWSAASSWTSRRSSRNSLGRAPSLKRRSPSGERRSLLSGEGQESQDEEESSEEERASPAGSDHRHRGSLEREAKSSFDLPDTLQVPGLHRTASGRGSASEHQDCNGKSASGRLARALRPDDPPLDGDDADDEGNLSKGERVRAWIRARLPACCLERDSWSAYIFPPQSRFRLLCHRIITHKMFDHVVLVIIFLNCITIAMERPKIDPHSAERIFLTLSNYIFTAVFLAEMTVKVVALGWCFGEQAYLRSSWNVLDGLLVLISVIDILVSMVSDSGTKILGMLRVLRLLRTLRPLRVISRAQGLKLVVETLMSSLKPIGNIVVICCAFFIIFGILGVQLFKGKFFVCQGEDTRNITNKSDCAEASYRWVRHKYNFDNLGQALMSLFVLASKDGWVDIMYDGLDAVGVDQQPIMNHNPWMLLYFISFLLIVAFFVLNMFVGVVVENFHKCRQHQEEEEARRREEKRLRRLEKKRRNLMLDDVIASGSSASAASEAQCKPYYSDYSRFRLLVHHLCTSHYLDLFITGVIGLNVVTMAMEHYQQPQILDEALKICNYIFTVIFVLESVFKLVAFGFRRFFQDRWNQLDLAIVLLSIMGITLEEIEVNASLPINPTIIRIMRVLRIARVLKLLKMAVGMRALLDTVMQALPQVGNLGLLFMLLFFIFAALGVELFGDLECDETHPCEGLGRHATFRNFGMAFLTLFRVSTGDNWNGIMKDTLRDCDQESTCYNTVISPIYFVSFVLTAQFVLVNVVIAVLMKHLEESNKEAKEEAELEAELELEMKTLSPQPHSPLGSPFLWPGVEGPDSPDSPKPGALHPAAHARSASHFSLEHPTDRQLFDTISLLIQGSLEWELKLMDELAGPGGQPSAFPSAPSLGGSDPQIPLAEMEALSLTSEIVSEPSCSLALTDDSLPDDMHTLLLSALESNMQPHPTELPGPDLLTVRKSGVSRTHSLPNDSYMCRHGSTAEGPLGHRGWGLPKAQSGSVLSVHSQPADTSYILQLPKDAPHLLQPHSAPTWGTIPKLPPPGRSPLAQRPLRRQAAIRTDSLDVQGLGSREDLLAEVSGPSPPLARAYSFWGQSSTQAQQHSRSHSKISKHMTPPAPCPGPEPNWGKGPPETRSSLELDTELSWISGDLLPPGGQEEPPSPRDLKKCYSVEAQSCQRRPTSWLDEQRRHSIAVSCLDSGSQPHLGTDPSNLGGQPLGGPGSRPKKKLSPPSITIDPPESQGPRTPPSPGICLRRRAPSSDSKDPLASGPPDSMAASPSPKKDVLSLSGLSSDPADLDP

Structure (SMILES): CN(C)C(=O)NCCCN(C)C1=Nc2ccccc2C(CC(=O)NCc2ccc(F)cc2)N1c1ccc(-c2ccccc2)cc1.Cl (stereo unspecified)
Ratio IC50 (A549 [1]): 2 | IC50 (A549 [2]): 15 µM | IC50 [3]: 7.43 µM | inhibition [4]: 53.5% | IC50 [5]: 0.6 µM

Structure (SMILES): CN(C)CCCCCCN(C)C1=Nc2ccccc2C(CC(=O)NCc2ccccc2)N1c1ccc2ccccc2c1.Cl (stereo unspecified)
Ratio IC50 (A549 [1]): 2 | IC50 (A549 [2]): 5.44 µM | IC50 [3]: 2.54 µM | inhibition [4]: 26.4%

Structure (SMILES): COCC(=O)O[C@]1(CCN(C)CCCc2nc3ccccc3[nH]2)CCc2cc(F)ccc2[C@@H]1C(C)C [MIBEFRADIL]
Activity (A549 [32]): 9.6% | Activity (A549 [33]): 66.1% | Activity (A549 [34]): 10.9% | Activity (A549 [35]): 13.4% | Activity (A549 [36]): 10% | Activity (A549 [37]): 66.8% | Activity (A549 [38]): 12% | Activity (A549 [39]): 11.2% | IC50 (A549 [2]): 24.8 µM | IC50 [3]: 18.4 µM

Structure (SMILES): CN(C)CCCCCN(C)C1=Nc2ccccc2C(CC(=O)NCc2ccccc2)N1c1ccc(-c2ccccc2)cc1.Cl.Cl (stereo unspecified)
Ratio IC50 (A549 [1]): 2 | IC50 (A549 [2]): 4.07 µM | IC50 [3]: 1.94 µM | inhibition [4]: 76.6% | Activity (A549 [12]): 55.3% | Activity (A549 [13]): 33.6% | Activity (A549 [14]): 8.8% | Activity (A549 [15]): 2.2% | Activity (A549 [16]): 98.1% | Activity (A549 [17]): 1.2% | Activity (A549 [18]): 0.6% | Activity (A549 [19]): 0.1%

Structure (SMILES): COc1ccc(CNC(=O)CC2c3ccccc3N=C(N(C)CCCCCCN(C)C)N2c2ccc3ccccc3c2)cc1.Cl (stereo unspecified)
Ratio IC50 (A549 [1]): 2 | IC50 (A549 [2]): 6.65 µM | IC50 [3]: 3.99 µM | inhibition [4]: 55.2% | IC50 [5]: 0.73 µM

More lines, main results first:

inhibition [4]: 64.3% | IC50 [5]: 0.52 µM
Structure (SMILES): CN(C)CCN1CCN(C2=Nc3ccccc3C(CC(=O)NCc3ccc(N(S(C)(=O)=O)S(C)(=O)=O)cc3)N2c2ccc(-c3ccccc3)cc2)CC1.Cl (stereo unspecified)
Ratio IC50 (A549 [1]): 2 | IC50 (A549 [2]): 20.7 µM | IC50 [3]: 16.1 µM

inhibition [4]: 38.1%
Structure (SMILES): CN(C)CCN1CCN(C2=Nc3ccccc3C(CC(=O)NCc3ccc([N+](=O)[O-])cc3)N2c2ccc(-c3ccccc3)cc2)CC1.Cl (stereo unspecified)
Ratio IC50 (A549 [1]): 2 | IC50 (A549 [2]): 4.69 µM | IC50 [3]: 2.18 µM

inhibition [4]: 39.2%
Structure (SMILES): CC(C)c1ccc(N2C(N3CCN(CCN(C)C)CC3)=Nc3ccccc3C2CC(=O)NCc2ccccc2)cc1.Cl (stereo unspecified)
Ratio IC50 (A549 [1]): 2 | IC50 (A549 [2]): 7.57 µM | IC50 [3]: 3.02 µM

inhibition [4]: 53.2% | IC50 [5]: 1.04 µM
Structure (SMILES): CN(C)CCN1CCN(C2=Nc3ccccc3C(CC(=O)NCc3ccccc3)N2c2ccc(C3CCCCC3)cc2)CC1.Cl (stereo unspecified)
Activity (A549 [6]): Active | Activity (A549 [7]): Active | Activity (A549 [8]): Active | Ratio IC50 (A549 [1]): 2 | Ratio IC50 (A549 [9]): 2 | Ratio IC50 (MIA PaCa-2 [10]): 2 | inhibition (A549 [2]): Dose-dependent effect | IC50 (A549 [2]): 2.25 µM | IC50 [3]: 0.93 µM | inhibition (MIA PaCa-2 [11]): Dose-dependent effect | Activity (A549 [12]): 15.8% | Activity (A549 [13]): 55.4% | Activity (A549 [14]): 12.8% | Activity (A549 [15]): 16% | Activity (A549 [16]): 77.8% | Activity (A549 [17]): 15.7% | Activity (A549 [18]): 4.6% | Activity (A549 [19]): 1.9% | viability at 3 µM (A549 [20]): 67.4% | viability at 5 µM (A549 [21]): 53.4% | viability at 1 µM (A549 [22]): 91.8% | Activity (A549 [23]): 0.3% | Activity (A549 [24]): 1.3% | Activity (A549 [25]): 2.5% | Activity (A549 [26]): 1.9% | Activity (A549 [27]): 13.3% | Activity (A549 [28]): 3.2% | Activity (A549 [29]): 30.4% | Activity (A549 [30]): 32.1% | Activity (A549 [31]): 2.5%

inhibition [4]: 46.4% | IC50 [5]: 1.81 µM
Structure (SMILES): CN(C)CCN1CCN(C2=Nc3ccccc3C(CC(=O)OCc3ccccc3)N2c2ccc(-c3ccccc3)cc2)CC1 (stereo unspecified)
Ratio IC50 (A549 [1]): 2 | IC50 (A549 [2]): 4.29 µM | IC50 [3]: 2.7 µM

Source: ChEMBL document CHEMBL3232892, “Inhibition of cellular proliferation and induction of apoptosis in human lung adenocarcinoma A549 cells by T-type calcium channel antagonist” (Bioorg Med Chem Lett, 2014)
